Reference: ChEMBL document CHEMBL4118103, “Synthesis and Bioactivity Investigation of the Individual Components of Cyclic Lipopeptide Antibiotics” (J Med Chem, 2018)
In brackets after ≈: the same amount, converted by molar mass. Bridge positions count the residues as written; N and C are the ends. Square brackets hold non-standard residues; d marks the D form. Peptide text beside a SMILES is read from it. * marks the point of attachment. X1 = CC[C@H](C)CCCCC(=O)*; Heptanoyl = CCCCCCC(=O)*; Octanoyl = CCCCCCCC(=O)*; Dab = NCC[C@H](N)C(=O)O

Tests used:
[1] = test system: Escherichia coli; assay: Antibacterial activity against Escherichia coli ATCC 25922 after 18 hrs by agar dilution method; format: functional
Procedure, shortened: (§1)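 Serial two-fold agar dilution per CLSI; bacteria cultured in Mueller-Hinton broth, inoculum about 10^4 cfu/spot; final concentrations 0.03-128 µg/mL; plates incubated 35 °C for 18 h. MIC = lowest concentration preventing visible growth; representative of at least two independent experiments, a third run when the two disagreed.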

[2] = test system: Escherichia coli; assay: Antibacterial activity against extended-spectrum beta-lactamase producing Escherichia coli isolate 14-11 after 18 hrs by agar dilution method; format: functional; procedure, shortened: as §1
[3] = test system: Klebsiella pneumoniae; assay: Antibacterial activity against extended-spectrum beta-lactamase producing Klebsiella pneumoniae 700603 after 18 hrs by agar dilution method; format: functional; procedure, shortened: as §1
[4] = test system: Klebsiella pneumoniae; assay: Antibacterial activity against NDM-1 producing Klebsiella pneumoniae ATCC BAA-2146 after 18 hrs by agar dilution method; format: functional; procedure, shortened: as §1
[5] = test system: Pseudomonas aeruginosa; assay: Antibacterial activity against Pseudomonas aeruginosa ATCC 27853 after 18 hrs by agar dilution method; format: functional; procedure, shortened: as §1
[6] = test system: Acinetobacter baumannii; assay: Antibacterial activity against Acinetobacter baumannii ATCC 19606 after 18 hrs by agar dilution method; format: functional; procedure, shortened: as §1
[7] = Cytotoxicity against African green monkey Vero cells after 72 hrs by MTT assay; format: cell-based; details: chlorocebus sabaeus, Vero cells
Procedure, shortened: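 Vero cells seeded at 2x10^3 cells/well, incubated 24 h at 37 °C, 5% CO2, then exposed to compound 72 h; MTT added for 2 h, medium removed, formazan dissolved in DMSO, absorbance read at 570 nm. Viability relative to untreated cells (100%); CC50 as mean ± SD of three independent experiments, each in triplicate.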

[8] = Klebsiella pneumoniae, 700603, 18 h
[9] = ATCC 19606 = CIP 70.34 = JCM 6841, 18 h

MIC ([1]; ATCC 25922, 18 h) [µg/mL]	MIC ([2]; isolate 14-11, 18 h) [µg/mL]	MIC [3, 8] [µg/mL]	MIC ([4]; ATCC BAA-2146, 18 h) [µg/mL]	MIC ([5]; ATCC 27853, 18 h) [µg/mL]	MIC [6, 9] [µg/mL]	Compound	CC50 at 72 h [7] [µg/mL]	MIC [1] [µg/mL]	MIC [2] [µg/mL]	MIC [3] [µg/mL]	MIC [4] [µg/mL]	MIC [5] [µg/mL]	MIC ([6]; ATCC 19606 = CIP 70.34 = JCM 6841) [µg/mL]
1 (≈ 0.855 µM)	0.5 (≈ 0.428 µM)	1 (≈ 0.855 µM)	1 (≈ 0.855 µM)	2 (≈ 1.71 µM)	1 (≈ 0.855 µM)	CC[C@H](C)CCCCC(=O)N[C@@H](CCN)C(=O)N[C@H](C(=O)N[C@@H](CCN)C(=O)N[C@H]1CCNC(=O)[C@H]([C@@H](C)O)NC(=O)[C@H](CCN)NC(=O)[C@H](CCN)NC(=O)[C@H]([C@@H](C)CC)NC(=O)[C@@H](CC(C)C)NC(=O)[C@H](CCN)NC1=O)[C@@H](C)O	176 (≈ 150 µM)						
0.25 (≈ 0.212 µM)	0.5 (≈ 0.424 µM)	1 (≈ 0.849 µM)	0.5 (≈ 0.424 µM)	4 (≈ 3.39 µM)	0.12 (≈ 0.102 µM)	CC[C@H](C)CCCCC(=O)N[C@@H](CCN)C(=O)N[C@H](C(=O)N[C@H](CO)C(=O)N[C@H]1CCNC(=O)[C@H]([C@@H](C)O)NC(=O)[C@H](CCN)NC(=O)[C@H](CCN)NC(=O)[C@H]([C@@H](C)O)NC(=O)[C@@H](Cc2ccccc2)NC(=O)[C@H](CCN)NC1=O)[C@@H](C)O	160 (≈ 136 µM)						
1 (≈ 0.876 µM)	0.5 (≈ 0.438 µM)	0.5 (≈ 0.438 µM)	0.5 (≈ 0.438 µM)	1 (≈ 0.876 µM)	2 (≈ 1.75 µM)	CCCCCCC(=O)N[C@@H](CCN)C(=O)N[C@H](C(=O)N[C@@H](CCN)C(=O)N[C@H]1CCNC(=O)[C@H]([C@@H](C)O)NC(=O)[C@H](CCN)NC(=O)[C@H](CCN)NC(=O)[C@H](CC(C)C)NC(=O)[C@@H](CC(C)C)NC(=O)[C@H](CCN)NC1=O)[C@@H](C)O (Heptanoyl-[Dab]T[Dab][Dab][Dab][dL]L[Dab][Dab]T; lactam 4-C)	216 (≈ 189 µM)						
0.5 (≈ 0.433 µM)	0.5 (≈ 0.433 µM)	1 (≈ 0.865 µM)	0.5 (≈ 0.433 µM)	1 (≈ 0.865 µM)	0.5 (≈ 0.433 µM)	CCCCCCCC(=O)N[C@@H](CCN)C(=O)N[C@H](C(=O)N[C@@H](CCN)C(=O)N[C@H]1CCNC(=O)[C@H]([C@@H](C)O)NC(=O)[C@H](CCN)NC(=O)[C@H](CCN)NC(=O)[C@H](CC(C)C)NC(=O)[C@@H](CC(C)C)NC(=O)[C@H](CCN)NC1=O)[C@@H](C)O (Octanoyl-[Dab]T[Dab][Dab][Dab][dL]L[Dab][Dab]T; lactam 4-C)	150 (≈ 130 µM)						
0.5 (≈ 0.433 µM)	0.5 (≈ 0.433 µM)	1 (≈ 0.865 µM)	0.5 (≈ 0.433 µM)	2 (≈ 1.73 µM)	0.5 (≈ 0.433 µM)	CC[C@H](C)CCCCC(=O)N[C@@H](CCN)C(=O)N[C@H](C(=O)N[C@@H](CCN)C(=O)N[C@H]1CCNC(=O)[C@H]([C@@H](C)O)NC(=O)[C@H](CCN)NC(=O)[C@H](CCN)NC(=O)[C@H](C(C)C)NC(=O)[C@@H](CC(C)C)NC(=O)[C@H](CCN)NC1=O)[C@@H](C)O (X1-[Dab]T[Dab][Dab][Dab][dL]V[Dab][Dab]T; lactam 4-C)	131 (≈ 113 µM)						
						COLISTIN		1	0.5	1	1	2	0.5

Compound	MIC ([1]; ATCC 25922, 18 h) [µg/mL]	MIC ([2]; isolate 14-11, 18 h) [µg/mL]	MIC [3, 8] [µg/mL]	MIC ([4]; ATCC BAA-2146, 18 h) [µg/mL]	MIC ([5]; ATCC 27853, 18 h) [µg/mL]	MIC [6, 9] [µg/mL]	CC50 at 72 h [7] [µg/mL]	MIC [1] [µg/mL]	MIC [2] [µg/mL]	MIC [3] [µg/mL]	MIC [4] [µg/mL]	MIC [5] [µg/mL]	MIC ([6]; ATCC 19606 = CIP 70.34 = JCM 6841) [µg/mL]
CCCCCCCC(=O)N[C@@H](CCN)C(=O)N[C@H](C(=O)N[C@@H](CCN)C(=O)N[C@H]1CCNC(=O)[C@H]([C@@H](C)O)NC(=O)[C@H](CCN)NC(=O)[C@H](CCN)NC(=O)[C@H](CC(C)C)NC(=O)[C@@H](Cc2ccccc2)NC(=O)[C@H](CCN)NC1=O)[C@@H](C)O (Octanoyl-[Dab]T[Dab][Dab][Dab][dF]L[Dab][Dab]T; lactam 4-C)	0.5 (≈ 0.42 µM)	1 (≈ 0.841 µM)	1 (≈ 0.841 µM)	1 (≈ 0.841 µM)	1 (≈ 0.841 µM)	0.5 (≈ 0.42 µM)	86 (≈ 72.3 µM)						
CC[C@H](C)CCCCC(=O)N[C@@H](CCN)C(=O)N[C@H](C(=O)N[C@@H](CCN)C(=O)N[C@H]1CCNC(=O)[C@H]([C@@H](C)O)NC(=O)[C@H](CCN)NC(=O)[C@H](CCN)NC(=O)[C@H](CC(C)C)NC(=O)[C@@H](Cc2ccccc2)NC(=O)[C@H](CCN)NC1=O)[C@@H](C)O (X1-[Dab]T[Dab][Dab][Dab][dF]L[Dab][Dab]T; lactam 4-C)	1 (≈ 0.831 µM)	0.5 (≈ 0.415 µM)	2 (≈ 1.66 µM)	0.25 (≈ 0.208 µM)	2 (≈ 1.66 µM)	0.25 (≈ 0.208 µM)	71 (≈ 59 µM)						
